Experimental data: ChEMBL document CHEMBL3627671, “Novel derivatives of nitro-substituted salicylic acids: Synthesis, antimicrobial activity and cytotoxicity” (Bioorg Med Chem, 2015)
Converted amounts (≈) assume the structure as drawn.

Columns and labels:
Nakaseomyces glabratus [1] = assay: Antifungal activity against Candida glabrata 20/I after 24 hrs by microdilution broth method; assay type: functional
Procedure, shortened: (§1)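 CLSI M27-A3 broth microdilution in RPMI 1640 with glutamine, buffered to pH 7.0 with MOPS; DMSO diluent. Yeast inoculum 5 × 10^3 ± 0.2 CFU/mL. Moulds grown on Sabouraud agar 3–10 days before spore harvest, final inoculum 0.5-5 × 10^4 CFU/mL, checked in a Bürker chamber. Incubated dark, humid, 35 °C, read at 24 and 48 h visually and at 540 nm. MIC taken as ≥80% (yeasts) or ≥50% (filamentous) growth reduction versus control.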

Pseudomonas aeruginosa [2] = assay: Antibacterial activity against Pseudomonas aeruginosa CCM 1961 after 48 hrs by microdilution broth method; assay type: functional; details: CCM 1961, 48 h
Procedure, shortened: (§2)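 Mueller-Hinton broth microdilution (modified M07-A07), pH 7.4 (±0.2). Compounds dissolved in DMSO, tested at final 500 to 0.49 µmol/L. Inoculum in sterile water matched to 0.5 McFarland. Incubated in the dark, humid atmosphere, 35 °C, read at 24 and 48 h visually and at 540 nm. MIC taken as ≥95% growth reduction (IC95) versus control.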

Staphylococcus aureus [3] = assay: Antibacterial activity against methicillin-resistant Staphylococcus aureus H 5996/08 after 24 hrs by microdilution broth method; assay type: functional; details: H 5996/08, 24 h
Pseudomonas aeruginosa [4] = assay: Antibacterial activity against Pseudomonas aeruginosa CCM 1961 after 24 hrs by microdilution broth method; assay type: functional; details: CCM 1961, 24 h; procedure, shortened: as §2
Trichosporon asahii [5] = assay: Antifungal activity against Trichosporon asahii 1188 after 48 hrs by microdilution broth method; assay type: functional; details: Trichosporon asahii, 1188, 48 h; procedure, shortened: as §1
Enterococcus sp. [6] = assay: Antibacterial activity against Enterococcus sp. J 14365/08 after 24 hrs by microdilution broth method; assay type: functional; details: J 14365/08, 24 h; procedure, shortened: as §2
Klebsiella pneumoniae [7] = assay: Antibacterial activity against ESBL-positive Klebsiella pneumoniae J 14368/08 after 24 hrs by microdilution broth method; assay type: functional; details: J 14368/08, 24 h; procedure, shortened: as §2
Aspergillus fumigatus [8] = assay: Antifungal activity against Aspergillus fumigatus 231 after 24 hrs by microdilution broth method; assay type: functional; details: Aspergillus fumigatus, 231, 24 h; procedure, shortened: as §1
Staphylococcus aureus [9] = assay: Antibacterial activity against Staphylococcus aureus CCM 4516/08 after 24 hrs by microdilution broth method; assay type: functional; details: CCM 4516/08, 24 h
Staphylococcus aureus [10] = assay: Antibacterial activity against Staphylococcus aureus CCM 4516/08 after 48 hrs by microdilution broth method; assay type: functional; details: CCM 4516/08, 48 h
[11] = system: Mycobacterium tuberculosis; assay: Antimycobacterial activity against Mycobacterium tuberculosis H37Rv 331/88 after 21 days; assay type: functional; details: H37Rv 331/88, 504 h
Candida albicans [12] = assay: Antifungal activity against Candida albicans ATCC 44859 after 48 hrs by microdilution broth method; assay type: functional; details: ATCC 44859, 48 h; procedure, shortened: as §1
HepG2 = assay: Cytotoxicity against human HepG2 cells after 24 hrs […]; assay type: cell-based; details: HepG2, 24 h
Candida tropicalis [13] = assay: Antifungal activity against Candida tropicalis 156 after 48 hrs by microdilution broth method; assay type: functional; details: Candida tropicalis, 156, 48 h; procedure, shortened: as §1
[14] = system: Mycobacterium tuberculosis; assay: Antimycobacterial activity against Mycobacterium tuberculosis H37Rv 331/88 after 14 days; assay type: functional; details: H37Rv 331/88, 336 h
Nakaseomyces glabratus [15] = assay: Antifungal activity against Candida glabrata 20/I after 48 hrs by microdilution broth method; assay type: functional; procedure, shortened: as §1
Mycobacterium avium [16] = assay: Antimycobacterial activity against Mycobacterium avium 330/80 after 21 days; assay type: functional; details: 330/80, 504 h
[17] = Selectivity index, ratio of CI50 for human HepG2 cells to MIC100 for Mycobacterium tuberculosis H37Rv 331/88
Klebsiella pneumoniae [18] = assay: Antibacterial activity against Klebsiella pneumoniae D 11750/08 after 24 hrs by microdilution broth method; assay type: functional; details: D 11750/08, 24 h; procedure, shortened: as §2
Pichia kudriavzevii [19] = assay: Antifungal activity against Candida krusei E28 after 24 hrs by microdilution broth method; assay type: functional; details: E28, 24 h; procedure, shortened: as §1
Pichia kudriavzevii [20] = assay: Antifungal activity against Candida krusei E28 after 48 hrs by microdilution broth method; assay type: functional; details: E28, 48 h; procedure, shortened: as §1
Candida albicans [21] = assay: Antifungal activity against Candida albicans ATCC 44859 after 24 hrs by microdilution broth method; assay type: functional; details: ATCC 44859, 24 h; procedure, shortened: as §1
Klebsiella pneumoniae [22] = assay: Antibacterial activity against ESBL-positive Klebsiella pneumoniae J 14368/08 after 48 hrs by microdilution broth method; assay type: functional; details: J 14368/08, 48 h; procedure, shortened: as §2
Enterococcus sp. [23] = assay: Antibacterial activity against Enterococcus sp. J 14365/08 after 48 hrs by microdilution broth method; assay type: functional; details: J 14365/08, 48 h; procedure, shortened: as §2
Mycobacterium avium [24] = assay: Antimycobacterial activity against Mycobacterium avium 330/80 after 14 days; assay type: functional; details: 330/80, 336 h
Lichtheimia corymbifera [25] = assay: Antifungal activity against Absidia corymbifera 272 after 48 hrs by microdilution broth method; assay type: functional; details: Lichtheimia corymbifera, 272, 48 h; procedure, shortened: as §1
Escherichia coli [26] = assay: Antibacterial activity against Escherichia coli CCM4517 after 48 hrs by microdilution broth method; assay type: functional; details: CCM4517, 48 h; procedure, shortened: as §2
Staphylococcus aureus [27] = assay: Antibacterial activity against methicillin-resistant Staphylococcus aureus H 5996/08 after 48 hrs by microdilution broth method; assay type: functional; details: H 5996/08, 48 h
Mycobacterium kansasii [28] = assay: Antimycobacterial activity against Mycobacterium kansasii 6509/96 after 21 days; assay type: functional; details: 6509/96, 504 h
Procedure, shortened: (§3)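 Šula's semisynthetic medium micromethod at 37 °C, read after 7, 14 and 21 days. The 1.0 McFarland suspension was diluted 10^-4. MIC determined. 6509/96 is a clinical isolate.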

[29] = system: Trichophyton mentagrophytes; assay: Antifungal activity against Trichophyton mentagrophytes 445 after 48 hrs by microdilution broth method; assay type: functional; details: Trichophyton mentagrophytes, 445, 48 h
[30] = system: Staphylococcus epidermidis; assay: Antibacterial activity against Staphylococcus epidermidis H 6966/08 after 24 hrs by microdilution broth method; assay type: functional; details: H 6966/08, 24 h; procedure, shortened: as §2
[31] = system: Staphylococcus epidermidis; assay: Antibacterial activity against Staphylococcus epidermidis H 6966/08 after 48 hrs by microdilution broth method; assay type: functional; details: H 6966/08, 48 h; procedure, shortened: as §2
Mycobacterium kansasii [32] = assay: Antimycobacterial activity against Mycobacterium kansasii 235/80 after 14 days; assay type: functional; details: 235/80, 336 h; procedure, shortened: as §3
Mycobacterium kansasii [33] = assay: Antimycobacterial activity against Mycobacterium kansasii 235/80 after 7 days; assay type: functional; details: 235/80, 168 h; procedure, shortened: as §3
Mycobacterium kansasii [34] = assay: Antimycobacterial activity against Mycobacterium kansasii 235/80 after 21 days; assay type: functional; details: 235/80, 504 h; procedure, shortened: as §3
[35] = system: Trichophyton mentagrophytes; assay: Antifungal activity against Trichophyton mentagrophytes 445 after 24 hrs by microdilution broth method; assay type: functional; details: Trichophyton mentagrophytes, 445, 24 h
Trichosporon asahii [36] = assay: Antifungal activity against Trichosporon asahii 1188 after 24 hrs by microdilution broth method; assay type: functional; details: Trichosporon asahii, 1188, 24 h; procedure, shortened: as §1
Klebsiella pneumoniae [37] = assay: Antibacterial activity against Klebsiella pneumoniae D 11750/08 after 48 hrs by microdilution broth method; assay type: functional; details: D 11750/08, 48 h; procedure, shortened: as §2
Escherichia coli [38] = assay: Antibacterial activity against Escherichia coli CCM4517 after 24 hrs by microdilution broth method; assay type: functional; details: CCM4517, 24 h; procedure, shortened: as §2
Aspergillus fumigatus [39] = assay: Antifungal activity against Aspergillus fumigatus 231 after 48 hrs by microdilution broth method; assay type: functional; details: Aspergillus fumigatus, 231, 48 h; procedure, shortened: as §1
Lichtheimia corymbifera [40] = assay: Antifungal activity against Absidia corymbifera 272 after 24 hrs by microdilution broth method; assay type: functional; details: Lichtheimia corymbifera, 272, 24 h; procedure, shortened: as §1
Mycobacterium kansasii [41] = assay: Antimycobacterial activity against Mycobacterium kansasii 6509/96 after 14 days; assay type: functional; details: 6509/96, 336 h; procedure, shortened: as §3
Mycobacterium kansasii [42] = assay: Antimycobacterial activity against Mycobacterium kansasii 6509/96 after 7 days; assay type: functional; details: 6509/96, 168 h; procedure, shortened: as §3
Candida tropicalis [43] = assay: Antifungal activity against Candida tropicalis 156 after 24 hrs by microdilution broth method; assay type: functional; details: Candida tropicalis, 156, 24 h; procedure, shortened: as §1

With `O=C(Nc1cccc(C(F)(F)F)c1)c1cc([N+](=O)[O-])ccc1O` as the compound, how does the MIC (Nakaseomyces glabratus [1]) read?
The MIC was greater than 500 µM.

What about the MIC (Pseudomonas aeruginosa [2]) of the same compound?
Its MIC is greater than 500 µM.

And the MIC (Staphylococcus aureus [3])?
The MIC was 31.2 µM (≈ 10.2 µg/mL).

What about the MIC (Pseudomonas aeruginosa [4]) of the same compound?
The MIC was greater than 500 µM.

And the MIC (Trichosporon asahii [5])?
The MIC was 500 µM (≈ 163 µg/mL).

And the MIC (Enterococcus sp. [6])?
The MIC was greater than 500 µM.

And the MIC (Klebsiella pneumoniae [7])?
Its MIC is greater than 500 µM.

And the MIC (Aspergillus fumigatus [8])?
The MIC was 500 µM (≈ 163 µg/mL).

What about the MIC (Staphylococcus aureus [9]) of the same compound?
Its MIC is 31.2 µM (≈ 10.2 µg/mL).

And the MIC (Staphylococcus aureus [10])?
Its MIC is 31.2 µM (≈ 10.2 µg/mL).

And the MIC [11]?
The MIC was 16 µM (≈ 5.22 µg/mL).

What about the MIC (Candida albicans [12]) of the same compound?
Its MIC is greater than 500 µM.

What about the IC50 (HepG2) of the same compound?
The IC50 was 7.4 µM.

What about the MIC (Candida tropicalis [13]) of the same compound?
Its MIC is greater than 500 µM.

And the MIC [14]?
Its MIC is 8 µM (≈ 2.61 µg/mL).

And the MIC (Nakaseomyces glabratus [15])?
The MIC was greater than 500 µM.

What about the MIC (Mycobacterium avium [16]) of the same compound?
The MIC was 125 µM (≈ 40.8 µg/mL).

And the “Selectivity Index” value [17]?
The value was 0.463.

And the MIC (Klebsiella pneumoniae [18])?
Its MIC is greater than 500 µM.

What about the MIC (Pichia kudriavzevii [19]) of the same compound?
Its MIC is greater than 500 µM.

What about the MIC (Pichia kudriavzevii [20]) of the same compound?
The MIC was greater than 500 µM.

And the MIC (Candida albicans [21])?
Its MIC is greater than 500 µM.

What about the MIC (Klebsiella pneumoniae [22]) of the same compound?
Its MIC is greater than 500 µM.

What about the MIC (Enterococcus sp. [23]) of the same compound?
Its MIC is greater than 500 µM.

What about the MIC (Mycobacterium avium [24]) of the same compound?
Its MIC is 125 µM (≈ 40.8 µg/mL).

And the MIC (Lichtheimia corymbifera [25])?
Its MIC is 500 µM (≈ 163 µg/mL).

What about the MIC (Escherichia coli [26]) of the same compound?
The MIC was greater than 500 µM.

And the MIC (Staphylococcus aureus [27])?
The MIC was 31.2 µM (≈ 10.2 µg/mL).

What about the MIC (Mycobacterium kansasii [28]) of the same compound?
Its MIC is 62.5 µM (≈ 20.4 µg/mL).

What about the MIC [29] of the same compound?
Its MIC is 500 µM (≈ 163 µg/mL).

And the MIC [30]?
The MIC was 31.2 µM (≈ 10.2 µg/mL).

What about the MIC [31] of the same compound?
The MIC was 31.2 µM (≈ 10.2 µg/mL).

What about the MIC (Mycobacterium kansasii [32]) of the same compound?
Its MIC is 32 µM (≈ 10.4 µg/mL).

What about the MIC (Mycobacterium kansasii [33]) of the same compound?
Its MIC is 16 µM (≈ 5.22 µg/mL).

What about the MIC (Mycobacterium kansasii [34]) of the same compound?
The MIC was 62.5 µM (≈ 20.4 µg/mL).

And the MIC [35]?
Its MIC is 500 µM (≈ 163 µg/mL).

What about the MIC (Trichosporon asahii [36]) of the same compound?
The MIC was 500 µM (≈ 163 µg/mL).

What about the MIC (Klebsiella pneumoniae [37]) of the same compound?
The MIC was greater than 500 µM.

What about the MIC (Escherichia coli [38]) of the same compound?
Its MIC is greater than 500 µM.

What about the MIC (Aspergillus fumigatus [39]) of the same compound?
Its MIC is 500 µM (≈ 163 µg/mL).

What about the MIC (Lichtheimia corymbifera [40]) of the same compound?
The MIC was 500 µM (≈ 163 µg/mL).

What about the MIC (Mycobacterium kansasii [41]) of the same compound?
The MIC was 62.5 µM (≈ 20.4 µg/mL).

And the MIC (Mycobacterium kansasii [42])?
Its MIC is 32 µM (≈ 10.4 µg/mL).

What about the MIC (Candida tropicalis [43]) of the same compound?
The MIC was greater than 500 µM.
